Experimental data reported in ChEMBL document CHEMBL5356993, “Novel pyrazolo[3,4-d]pyrimidine derivatives: design, synthesis, anticancer evaluation, VEGFR-2 inhibition, and antiangiogenic activity” (RSC Med Chem, 2023).

Tests used:
Format in all cases: functional
Settings in all cases: read-out: GI
HCT-15 = experiment: Antiproliferative activity against human HCT-15 cells assessed as cell growth inhibition at 10 uM incubated for 48 hrs by SRB assay relative to control
OVCAR-8 = experiment: Antiproliferative activity against human OVCAR-8 cells assessed as cell growth inhibition at 10 uM incubated for 48 hrs by SRB assay relative to control
MOLT-4 = experiment: Antiproliferative activity against human MOLT-4 cells assessed as cell growth inhibition at 10 uM incubated for 48 hrs by SRB assay relative to control
SNB-75 = experiment: Antiproliferative activity against human SNB-75 cells assessed as cell growth inhibition at 10 uM incubated for 48 hrs by SRB assay relative to control
Procedure, shortened: (§1)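 Cells pre-incubated 24 h at 37°C, 5% CO2, then exposed to compound (DMSO stock diluted in medium with 50 µg/mL gentamicin) for 48 h. Adherent cells fixed with cold TCA (final 10%, 60 min, 4°C); suspension cells fixed with 16% TCA final. Stained with 0.4% SRB in 1% acetic acid for 10 min, dye solubilized in 10 mM Trizma base, absorbance read at 515 nm. Growth calculated against time-zero and untreated control plates.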

SF-268 = experiment: Antiproliferative activity against human SF-268 cells assessed as cell growth inhibition at 10 uM incubated for 48 hrs by SRB assay relative to control
HCC 2998 = experiment: Antiproliferative activity against human HCC 2998 cells assessed as cell growth inhibition at 10 uM incubated for 48 hrs by SRB assay relative to control
PC-3 = experiment: Antiproliferative activity against human PC-3 cells assessed as cell growth inhibition at 10 uM incubated for 48 hrs by SRB assay relative to control
SF-539 = experiment: Antiproliferative activity against human SF-539 cells assessed as cell growth inhibition at 10 uM incubated for 48 hrs by SRB assay relative to control
Procedure, shortened: (§2)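 Cells plated in 96-well plates at […] cells/well and preincubated 24 h at 37 °C, 5% CO2. Time-zero plates were TCA-fixed. Compound was diluted in medium with 50 µg/mL gentamicin and cells exposed for 48 h. Adherent cells fixed with 10% final TCA; suspension cells with 16% final TCA. Plates stained with 0.4% SRB in 1% acetic acid, dye solubilized in 10 mM Trizma, absorbance read at 515 nm. Percent growth calculated against time-zero and control.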

NCI-H226 = experiment: Antiproliferative activity against human NCI-H226 cells assessed as cell growth inhibition at 10 uM incubated for 48 hrs by SRB assay relative to control; procedure, shortened: as §2
MDA-MB-435 = experiment: Antiproliferative activity against human MDA-MB-435 cells assessed as cell growth inhibition at 10 uM incubated for 48 hrs by SRB assay relative to control
SK-MEL-28 = experiment: Antiproliferative activity against human SK-MEL-28 cells assessed as cell growth inhibition at 10 uM incubated for 48 hrs by SRB assay relative to control; procedure, shortened: as §2
A549 = experiment: Antiproliferative activity against human A549 cells assessed as cell growth inhibition at 10 uM incubated for 48 hrs by SRB assay relative to control
NCI-H522 = experiment: Antiproliferative activity against human NCI-H522 cells assessed as cell growth inhibition at 10 uM incubated for 48 hrs by SRB assay relative to control; procedure, shortened: as §2
A498 = experiment: Antiproliferative activity against human A498 cells assessed as cell growth inhibition at 10 uM incubated for 48 hrs by SRB assay relative to control; procedure, shortened: as §2
HL-60(TB) = experiment: Antiproliferative activity against human HL-60(TB) cells assessed as cell growth inhibition at 10 uM incubated for 48 hrs by SRB assay relative to control
Procedure, shortened: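 Cells were plated at […] cells/well and preincubated 24 h at 37°C, 5% CO2, with time-zero plates TCA-fixed. Compound was diluted from DMSO stock in medium with 50 µg/mL gentamicin, then exposed for 48 h. Settled suspension cells were fixed with 80% TCA (final 16%), stained with 0.4% SRB and solubilized in 10 mM Trizma, A515. Growth was taken relative to Tz and control.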

SN12C = experiment: Antiproliferative activity against human SN12C cells assessed as cell growth inhibition at 10 uM incubated for 48 hrs by SRB assay relative to control
HOP-92 = experiment: Antiproliferative activity against human HOP-92 cells assessed as cell growth inhibition at 10 uM incubated for 48 hrs by SRB assay relative to control; procedure, shortened: as §2
SNB-19 = experiment: Antiproliferative activity against human SNB-19 cells assessed as cell growth inhibition at 10 uM incubated for 48 hrs by SRB assay relative to control; procedure, shortened: as §1
HCT-116 = experiment: Antiproliferative activity against human HCT-116 cells assessed as cell growth inhibition at 10 uM incubated for 48 hrs by SRB assay relative to control
786-0 = experiment: Antiproliferative activity against human 786-0 cells assessed as cell growth inhibition at 10 uM incubated for 48 hrs by SRB assay relative to control
ACHN = experiment: Antiproliferative activity against human ACHN cells assessed as cell growth inhibition at 10 uM incubated for 48 hrs by SRB assay relative to control
LOX IMVI = experiment: Antiproliferative activity against human LOX IMVI cells assessed as cell growth inhibition at 10 uM incubated for 48 hrs by SRB assay relative to control
NCI-H23 = experiment: Antiproliferative activity against human NCI-H23 cells assessed as cell growth inhibition at 10 uM incubated for 48 hrs by SRB assay relative to control
HT-29 = experiment: Antiproliferative activity against human HT-29 cells assessed as cell growth inhibition at 10 uM incubated for 48 hrs by SRB assay relative to control; procedure, shortened: as §2
RPMI-8226 = experiment: Antiproliferative activity against human RPMI-8226 cells assessed as cell growth inhibition at 10 uM incubated for 48 hrs by SRB assay relative to control
TK-10 = experiment: Antiproliferative activity against human TK-10 cells assessed as cell growth inhibition at 10 uM incubated for 48 hrs by SRB assay relative to control; procedure, shortened: as §1
Malme-3M = experiment: Antiproliferative activity against human Malme-3M cells assessed as cell growth inhibition at 10 uM incubated for 48 hrs by SRB assay relative to control
U-251 = experiment: Antiproliferative activity against human U-251 cells assessed as cell growth inhibition at 10 uM incubated for 48 hrs by SRB assay relative to control; procedure, shortened: as §1
OVCAR-4 = experiment: Antiproliferative activity against human OVCAR-4 cells assessed as cell growth inhibition at 10 uM incubated for 48 hrs by SRB assay relative to control
OVCAR-3 = experiment: Antiproliferative activity against human OVCAR-3 cells assessed as cell growth inhibition at 10 uM incubated for 48 hrs by SRB assay relative to control; procedure, shortened: as §2
KM12 = experiment: Antiproliferative activity against human KM12 cells assessed as cell growth inhibition at 10 uM incubated for 48 hrs by SRB assay relative to control; procedure, shortened: as §2
SF-295 = experiment: Antiproliferative activity against human SF-295 cells assessed as cell growth inhibition at 10 uM incubated for 48 hrs by SRB assay relative to control; procedure, shortened: as §2

Row | SMILES | inhibition of growth at 10 µM (HCT-15) [%] | inhibition of growth at 10 µM (OVCAR-8) [%] | inhibition of growth at 10 µM (MOLT-4) [%] | inhibition of growth at 10 µM (SNB-75) [%] | inhibition of growth at 10 µM (SF-268) [%] | inhibition of growth at 10 µM (HCC 2998) [%] | inhibition of growth at 10 µM (PC-3) [%] | inhibition of growth at 10 µM (SF-539) [%] | inhibition of growth at 10 µM (NCI-H226) [%] | inhibition of growth at 10 µM (MDA-MB-435) [%] | inhibition of growth at 10 µM (SK-MEL-28) [%] | inhibition of growth at 10 µM (A549) [%] | inhibition of growth at 10 µM (NCI-H522) [%] | inhibition of growth at 10 µM (A498) [%] | inhibition of growth at 10 µM (HL-60(TB)) [%] | inhibition of growth at 10 µM (SN12C) [%] | inhibition of growth at 10 µM (HOP-92) [%] | inhibition of growth at 10 µM (SNB-19) [%] | inhibition of growth at 10 µM (HCT-116) [%] | inhibition of growth at 10 µM (786-0) [%] | other results
1 | Cc1nc2c(cnn2-c2ccccc2)c(=O)n1-c1ccc(NC(=O)c2ccc([N+](=O)[O-])cc2)cc1 | 28.6 | 34.1 | 63.4 | 32.9 | < 15 | < 15 | 33.7 | 18.7 | 50.8 | 33.6 | 18.2 | 33 | 38.9 | 19.6 | 54 | 29 | < 15 | 25.4 | 55.6 | 16.3 | inhibition of growth at 10 µM (ACHN): 39.6%; inhibition of growth at 10 µM (LOX IMVI): 34.1%; inhibition of growth at 10 µM (NCI-H23): 50.6%; inhibition of growth at 10 µM (HT-29): 21.6%; inhibition of growth at 10 µM (RPMI-8226): 47.7%; inhibition of growth at 10 µM (TK-10): 31.5%; inhibition of growth at 10 µM (Malme-3M): 34%; inhibition of growth at 10 µM (U-251): < 15%; inhibition of growth at 10 µM (OVCAR-4): 48.2%; inhibition of growth at 10 µM (OVCAR-3): < 15%; inhibition of growth at 10 µM (KM12): 20.4%; inhibition of growth at 10 µM (SF-295): 56.3%
2 | Cc1nc2c(cnn2-c2ccccc2)c(=O)n1-c1ccc(/N=C2\C(=O)Nc3ccccc32)cc1 | 15.7 | 24.8 | 34.1 | < 15 | < 15 | < 15 | 24 | 20.9 | 24.7 | < 15 | < 15 | < 15 | 16.8 | < 15 | < 15 | 37.3 | 17.6 | 36 | 17.9 | < 15 | inhibition of growth at 10 µM (ACHN): 27.7%; inhibition of growth at 10 µM (LOX IMVI): 18.3%; inhibition of growth at 10 µM (NCI-H23): 30.7%; inhibition of growth at 10 µM (HT-29): < 15%; inhibition of growth at 10 µM (RPMI-8226): 36.5%; inhibition of growth at 10 µM (TK-10): < 15%; inhibition of growth at 10 µM (Malme-3M): 23.1%; inhibition of growth at 10 µM (U-251): 39.6%; inhibition of growth at 10 µM (OVCAR-4): 43.9%; inhibition of growth at 10 µM (OVCAR-3): 24.3%; inhibition of growth at 10 µM (KM12): < 15%; inhibition of growth at 10 µM (SF-295): 24.7%
3 | Cc1nc2c(cnn2-c2ccccc2)c(=O)n1-c1ccc(N2C(=O)c3ccccc3C2=O)cc1 | < 15 | < 15 | < 15 | < 15 | < 15 | < 15 | < 15 | < 15 | < 15 | < 15 | < 15 | < 15 | < 15 | < 15 | < 15 | < 15 | < 15 | < 15 | < 15 | < 15 | inhibition of growth at 10 µM (ACHN): < 15%; inhibition of growth at 10 µM (LOX IMVI): < 15%; inhibition of growth at 10 µM (NCI-H23): < 15%; inhibition of growth at 10 µM (HT-29): < 15%; inhibition of growth at 10 µM (RPMI-8226): < 15%; inhibition of growth at 10 µM (TK-10): < 15%; inhibition of growth at 10 µM (Malme-3M): < 15%; inhibition of growth at 10 µM (U-251): < 15%; inhibition of growth at 10 µM (OVCAR-4): < 15%; inhibition of growth at 10 µM (OVCAR-3): < 15%; inhibition of growth at 10 µM (KM12): < 15%; inhibition of growth at 10 µM (SF-295): < 15%
4 | Cc1nc2c(cnn2-c2ccccc2)c(=O)n1-c1ccc(NC(=O)c2ccco2)cc1 | < 15 | < 15 | < 15 | < 15 | < 15 | < 15 | < 15 | < 15 | < 15 | < 15 | < 15 | < 15 | < 15 | < 15 | 19.8 | < 15 | < 15 | < 15 | < 15 | < 15 | inhibition of growth at 10 µM (ACHN): < 15%; inhibition of growth at 10 µM (LOX IMVI): < 15%; inhibition of growth at 10 µM (NCI-H23): < 15%; inhibition of growth at 10 µM (HT-29): < 15%; inhibition of growth at 10 µM (RPMI-8226): 26.1%; inhibition of growth at 10 µM (TK-10): < 15%; inhibition of growth at 10 µM (Malme-3M): 16.6%; inhibition of growth at 10 µM (U-251): < 15%; inhibition of growth at 10 µM (OVCAR-4): 21.2%; inhibition of growth at 10 µM (OVCAR-3): < 15%; inhibition of growth at 10 µM (KM12): < 15%; inhibition of growth at 10 µM (SF-295): 15.3%
5 | Cc1nc2c(cnn2-c2ccccc2)c(=O)n1-c1ccc(NC(=O)c2ccc(F)cc2)cc1 | 33.9 | 36.3 | 94.6 | 35.5 | < 15 | 20.1 | 46.9 | < 15 | 43.8 | 46.2 | 16.2 | 45 | 36.1 | < 15 | 57.5 | 25.6 | < 15 | 19.6 | 51.7 | 17.5 | inhibition of growth at 10 µM (ACHN): 39%; inhibition of growth at 10 µM (LOX IMVI): 38.2%; inhibition of growth at 10 µM (NCI-H23): 49.8%; inhibition of growth at 10 µM (HT-29): 36.5%; inhibition of growth at 10 µM (RPMI-8226): 64.8%; inhibition of growth at 10 µM (TK-10): 29%; inhibition of growth at 10 µM (Malme-3M): 31.6%; inhibition of growth at 10 µM (U-251): 18.9%; inhibition of growth at 10 µM (OVCAR-4): 59.9%; inhibition of growth at 10 µM (OVCAR-3): < 15%; inhibition of growth at 10 µM (KM12): 35.9%; inhibition of growth at 10 µM (SF-295): 60.4%
